Data as given in ChEMBL document CHEMBL1139378, “Dual integrin and gastrin-releasing peptide receptor targeted tumor imaging using 18F-labeled PEGylated RGD-bombesin heterodimer 18F-FB-PEG3-Glu-RGD-BBN” (J Med Chem, 2009).
Each block holds one molecule with its values, some of them ahead of it.

Legend:
[1] = test system: Liver; experiment: Biodistribution in human PC3 cells xenografted athymic nude mouse liver at 0.74 MBq, iv after 1 hr; format: ADME, organism-based, PC-3; settings: in vivo
Outline: (§1)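 PC-3 human prostate carcinoma cells were grown in F-12K with 10% FBS, and 5×10^6 cells were injected s.c. into the right front flank of male athymic nude mice. Each mouse received 0.74 MBq (20 μCi) tracer and was sacrificed at 1 h pi. Tissues were wet-weighed and γ-counted against an injectate aliquot. Values are %ID/g normalized to 20 g body mass, mean ± SD, n = 4.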

[2] = Drug uptake in human PC3 cells xenografted mouse tumor at 3.7 MBq, iv after 60 mins by micro PET imaging; format: ADME, organism-based, Neoplasm, PC-3; settings: in vivo, 1 h
Outline: (§2)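 PC-3 xenograft nude mice (tumors 100–300 mm³) were given ~3.7 MBq (100 μCi) i.v. by tail vein under isoflurane. Static 5-min scans were taken at 30 min, 1 and 2 h (n = 4), plus a 35-min dynamic scan starting 1 min pi in one mouse. Images were OSEM-reconstructed without attenuation correction. Tumor and organ %ID/g came from ROIs on decay-corrected coronal images, assuming 1 g/mL density.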

[3] = test system: PC-3; experiment: Cellular uptake in human PC3 cells after 60 mins; format: ADME, cell-based; settings: pc-3, 1 h
Outline: (§3)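 PC-3 cells were seeded at 5×10^5 per well and left overnight, then PBS-rinsed and incubated with ~0.3 μCi/well radiotracer in culture medium at 37 or 4 °C for 15–120 min. Cells were washed with chilled PBS, trypsinized and γ-counted. Uptake is % of added radioactivity; two experiments, triplicate wells.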

[4] = Ratio of drug uptake in tumor to muscle from human PC3 cells xenografted mouse at 3.7 MBq, iv after 120 mins by micro PET imaging; format: ADME, organism-based, PC-3; settings: in vivo, 2 h
Outline: (§4)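 Tumor/nontumor ratios were calculated from ROI-derived %ID/g on decay-corrected 5-min static microPET scans at 2 h after ~3.7 MBq i.v. tracer in PC-3 xenograft nude mice (n = 4).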

[5] = test system: PC-3; experiment: Cellular uptake in human PC3 cells after 15 mins; format: ADME, cell-based; settings: pc-3, 0.25 h; outline: as §3
[6] = test system: Muscle tissue; experiment: Biodistribution in human PC3 cells xenografted athymic nude mouse muscle at 0.74 MBq, iv after 1 hr; format: ADME, organism-based, PC-3; settings: in vivo; outline: as §1
[7] = Drug uptake in human PC3 cells xenografted mouse tumor at 3.7 MBq, iv after 5 mins by micro PET imaging; format: ADME, organism-based, Neoplasm, PC-3; settings: in vivo; outline: as §2
[8] = Drug uptake in human PC3 cells xenografted mouse tumor at 3.7 MBq, iv by micro PET imaging in presence of RGD and BBN; format: ADME, organism-based, Neoplasm, PC-3; settings: in vivo
Outline: (§5)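 PC-3 tumor-bearing mice were co-injected i.v. with 3.7 MBq tracer and a blocking dose of c(RGDyK) (10 mg/kg), Aca-BBN(7–14) (15 mg/kg), or both. A 5-min static microPET scan was taken at 1 h pi (n = 3), and ROI-derived %ID/g was measured on decay-corrected coronal images.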

[9] = Ratio of drug uptake in tumor to kidneys from human PC3 cells xenografted mouse at 3.7 MBq, iv after 120 mins by micro PET imaging; format: ADME, organism-based, PC-3; settings: in vivo, 2 h; outline: as §4
[10] = Drug uptake in human PC3 cells xenografted mouse tumor at 3.7 MBq, iv by micro PET imaging in presence of BBN; format: ADME, organism-based, Neoplasm, PC-3; settings: in vivo; outline: as §5
[11] = test system: Liver; experiment: Drug uptake in human PC3 cells xenografted mouse liver at 3.7 MBq, iv after 30 mins by micro PET imaging; format: ADME, organism-based, PC-3; settings: in vivo, 0.5 h; outline: as §2
[12] = Ratio of drug uptake in tumor to liver from human PC3 cells xenografted mouse at 3.7 MBq, iv after 120 mins by micro PET imaging; format: ADME, organism-based, PC-3; settings: in vivo, 2 h; outline: as §4
[13] = test system: PC-3; experiment: Cellular uptake in human PC3 cells after 30 mins; format: ADME, cell-based; settings: pc-3, 0.5 h; outline: as §3
[14] = test system: Blood; experiment: Biodistribution in human PC3 cells xenografted athymic nude mouse blood at 0.74 MBq, iv after 1 hr; format: ADME, organism-based, PC-3; settings: in vivo; outline: as §1
[15] = Drug uptake in human PC3 cells xenografted mouse tumor at 3.7 MBq, iv by micro PET imaging in presence of RGD; format: ADME, organism-based, Neoplasm, PC-3; settings: in vivo; outline: as §5
[16] = Ratio of drug uptake in tumor to blood from human PC3 cells xenografted mouse at 3.7 MBq, iv after 120 mins by micro PET imaging; format: ADME, organism-based, PC-3; settings: tumour, 2 h; outline: as §4
[17] = test system: PC-3; experiment: Cellular uptake in human PC3 cells after 120 mins; format: ADME, cell-based; settings: pc-3, 2 h; outline: as §3
[18] = test system: PC-3; experiment: Inhibition of cellular uptake in human PC3 cells after 60 mins in presence of RGD; settings: pc-3, 1 h
[19] = Drug uptake in human PC3 cells xenografted mouse tumor at 3.7 MBq, iv after 15 mins by micro PET imaging; format: ADME, organism-based, Neoplasm, PC-3; settings: in vivo, 0.25 h; outline: as §2
[20] = Biodistribution in human PC3 cells xenografted athymic nude mouse tumor at 0.74 MBq, iv after 1 hr; format: ADME, organism-based, Neoplasm, PC-3; settings: in vivo; outline: as §1
[21] = test system: Kidney; experiment: Biodistribution in human PC3 cells xenografted athymic nude mouse kidney at 0.74 MBq, iv after 1 hr; format: ADME, organism-based, PC-3; settings: in vivo; outline: as §1
[22] = test system: Heart; experiment: Biodistribution in human PC3 cells xenografted athymic nude mouse heart at 0.74 MBq, iv after 1 hr; format: ADME, organism-based, PC-3; settings: in vivo; outline: as §1
[23] = test system: Spleen; experiment: Biodistribution in human PC3 cells xenografted athymic nude mouse spleen at 0.74 MBq, iv after 1 hr; format: ADME, organism-based, PC-3; settings: in vivo; outline: as §1
[24] = Drug uptake in human PC3 cells xenografted mouse tumor at 3.7 MBq, iv after 120 mins by micro PET imaging; format: ADME, organism-based, Neoplasm, PC-3; settings: in vivo, 2 h; outline: as §2
[25] = test system: Bone; experiment: Biodistribution in human PC3 cells xenografted athymic nude mouse bone at 0.74 MBq, iv after 1 hr; format: ADME, organism-based, Bone element, PC-3; settings: in vivo; outline: as §1
[26] = test system: PC-3; experiment: Inhibition of cellular uptake in human PC3 cells after 60 mins in presence of RGD and BBN; settings: pc-3, 1 h
[27] = test system: PC-3; experiment: Inhibition of cellular uptake in human PC3 cells after 60 mins in presence of BBN; settings: pc-3, 1 h
[28] = Drug uptake in human PC3 cells xenografted mouse tumor at 3.7 MBq, iv after 30 mins by micro PET imaging; format: ADME, organism-based, Neoplasm, PC-3; settings: in vivo, 0.5 h; outline: as §2
[29] = target: Gastrin-releasing peptide receptor (Homo sapiens) (UniProt P30550); experiment: Displacement of [125I][Tyr4]BBN form gastrin-releasing peptide receptor in human PC3 cells
Sequence of Gastrin-releasing peptide receptor (Homo sapiens) (P30550 whole entry, looked up): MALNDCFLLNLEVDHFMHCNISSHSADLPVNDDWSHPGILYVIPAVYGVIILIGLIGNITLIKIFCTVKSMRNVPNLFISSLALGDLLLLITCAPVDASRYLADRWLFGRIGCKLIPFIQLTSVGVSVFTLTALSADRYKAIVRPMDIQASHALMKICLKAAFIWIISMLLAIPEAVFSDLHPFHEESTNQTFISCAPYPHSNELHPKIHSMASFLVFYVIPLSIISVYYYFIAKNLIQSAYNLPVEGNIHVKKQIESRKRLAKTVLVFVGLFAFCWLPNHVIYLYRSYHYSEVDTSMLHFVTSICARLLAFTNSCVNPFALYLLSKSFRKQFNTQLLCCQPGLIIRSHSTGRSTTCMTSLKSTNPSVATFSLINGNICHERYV

Drug uptake [1]: 2 % ID/g
Drug uptake [2]: 4.41 % ID/g
Drug uptake [3]: 5.87%
Ratio [4]: 10.54
Drug uptake [5]: 4.72%
Drug uptake [6]: 2 % ID/g
Drug uptake [7]: 3.54 % ID/g
Drug uptake [8]: 0.43 % ID/g
Ratio [9]: 1.44
Drug uptake [10]: 1.58 % ID/g
Drug uptake [11]: 2 % ID/g
Ratio [12]: 6.43
Drug uptake [13]: 5.51%
Drug uptake [14]: 2 % ID/g
Drug uptake [15]: 2.19 % ID/g
Ratio [16]: 8.1
Drug uptake [17]: 6.65%
Inhibition [18]: 17.55%
Drug uptake [19]: 4.86 % ID/g
Drug uptake [20]: 4 % ID/g
Drug uptake [21]: 4.87 % ID/g
Drug uptake [22]: 2 % ID/g
Drug uptake [23]: 2 % ID/g
Drug uptake [24]: 2.88 % ID/g
Drug uptake [25]: 2 % ID/g
Inhibition [26]: 91.97%
Inhibition [27]: 83.67%
Drug uptake [28]: 6.35 % ID/g
Structure (SMILES): CSCC[C@@H](NC(=O)[C@H](CC(C)C)NC(=O)[C@@H](Cc1c[nH]cn1)NC(=O)CNC(=O)[C@H](NC(=O)[C@H](C)NC(=O)[C@@H](Cc1c[nH]c2ccccc12)NC(=O)[C@H](CCC(N)=O)NC(=O)CCCCCNC(=O)CC[C@H](NC(=O)COCCOCCOCCNC(=O)c1ccc([18F])cc1)C(=O)NCCCC[C@H]1NC(=O)[C@@H](CCCNC(=N)N)NC(=O)CNC(=O)[C@@H](CC(=O)O)NC(=O)[C@H](Cc2ccc(O)cc2)NC1=O)C(C)C)C(N)=O

IC50 [29]: 85.4 nM
Structure (SMILES): CSCC[C@H](NC(=O)[C@H](CC(C)C)NC(=O)[C@H](Cc1c[nH]cn1)NC(=O)CNC(=O)[C@@H](NC(=O)[C@H](C)NC(=O)[C@H](Cc1c[nH]c2ccccc12)NC(=O)[C@H](CCC(N)=O)NC(=O)CCCCCNC(=O)CC[C@H](NC(=O)COCCOCCOCCN)C(=O)NCCCC[C@@H]1NC(=O)[C@H](CCCNC(=N)N)NC(=O)CNC(=O)[C@H](CC(=O)O)NC(=O)[C@@H](Cc2ccc(O)cc2)NC1=O)C(C)C)C(N)=O

IC50 ([29]; pc-3): 73.3 nM
Structure (SMILES): CSCC[C@@H](NC(=O)[C@H](CC(C)C)NC(=O)[C@@H](Cc1c[nH]cn1)NC(=O)CNC(=O)[C@H](NC(=O)[C@H](C)NC(=O)[C@@H](Cc1c[nH]c2ccccc12)NC(=O)[C@H](CCC(N)=O)NC(=O)CCCCCNC(=O)CC[C@H](NC(=O)COCCOCCOCCNC(=O)c1ccc(F)cc1)C(=O)NCCCC[C@H]1NC(=O)[C@@H](CCCNC(=N)N)NC(=O)CNC(=O)[C@@H](CC(=O)O)NC(=O)[C@H](Cc2ccc(O)cc2)NC1=O)C(C)C)C(N)=O
